This is an account of results in ChEMBL document CHEMBL1287654, “Anticancer activity of N-bis(trifluoromethyl)alkyl-N'-(polychlorophenyl) and N'-(1,2,4-triazolyl) ureas” (2010).

The structures appear in SMILES notation.

Assay type in all cases: functional
The subject of one experiment is SF-539. Put plainly: Growth inhibition of human SF539 cells after 48 hrs by sulforhodamine B assay. The following applies: SF-539, 48 h. In outline: (§1)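 NCI 60-cell-line main test over a five-log dose range. GI50 is the molar concentration giving half-growth inhibition, reported as log molar. Subpanel values are median GI50 across that subpanel's lines. Where 50% inhibition was not reached within the tested interval, the highest tested concentration was used.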

Another experiment has as its system NCI/ADR-RES. Briefly: Growth inhibition of human NCI/ADR-RES cells after 48 hrs by sulforhodamine B assay. In outline:
as §1

Experiment [1] in a line: Growth inhibition of human leukemia cell after 48 hrs by sulforhodamine B assay. Put shortly: (§2)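 Subpanel median growth inhibitory concentration: the average sensitivity of each tumor-type subpanel of the NCI 60-cell-line panel, derived from per-cell-line GI50 values. GI50 values came from a five log dose range and are expressed as log molar concentration for 50% net growth inhibition.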

Experiment [2] deals with MCF7. Briefly: Growth inhibition of human MCF7 cells assessed as cell growth at 100 uM after 48 hrs by sulforhodamine B assay relative to control. As to conditions: MCF7, 48 h, read-out: Activity. In outline:
(§3)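 One-dose pre-test on MCF7, NCI-H460 and SF-268. Cells were inoculated and pre-incubated on a microtiter plate, then given a single 10^-4 M dose and incubated 48 h. Growth was read spectrophotometrically and expressed as percent of untreated control cells; negative values indicate cell kill.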

The nature of experiment [3]: Growth inhibition of human non-small lung cancer cell after 48 hrs by sulforhodamine B assay. The following applies: Cancer cell lines. Put shortly:
as §2

The test system of another experiment is T47D. Put plainly: Growth inhibition of human T47D cells after 48 hrs by sulforhodamine B assay. In outline:
(§4)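 NCI 60-cell-line main screen across nine tumor types, with five log dose range per compound. GI50 is the molar concentration giving half growth inhibition, reported as the log of the molar concentration that inhibits 50% net cell growth.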

Another experiment relates to PC-3. Briefly: Growth inhibition of human PC3 cells after 48 hrs by sulforhodamine B assay. As to conditions: PC-3, 48 h. Put shortly: as §1
Experiment [4] can be described thus: Growth inhibition of human breast cancer cell after 48 hrs by sulforhodamine B assay. The following applies: Cancer cell lines. In outline: as §2
The subject of a further experiment is HT-29. Briefly: Growth inhibition of human HT-29 cells after 48 hrs by sulforhodamine B assay. The following applies: HT-29, 48 h. Put shortly: as §1
For experiment [5], the system named is MCF7. Put plainly: Growth inhibition of human MCF7 cells after 48 hrs by sulforhodamine B assay. As to conditions: MCF7, 48 h. In outline: as §1
Another experiment has as its system NCI-H460. Briefly: Growth inhibition of human NCI-H460 cells after 48 hrs by sulforhodamine B assay. As to conditions: NCI-H460, 48 h. Put shortly:
as §1

A short description of experiment [6]: Growth inhibition of human melanoma cell after 48 hrs by sulforhodamine B assay. Put shortly:
as §2

The test system of a further experiment is SF-268. Put plainly: Growth inhibition of human SF268 cells assessed as cell growth at 100 uM after 48 hrs by sulforhodamine B assay relative to control. The following applies: SF-268, 48 h, read-out: Activity. In outline:
as §3

A further experiment deals with COLO 205. Put plainly: Growth inhibition of human COLO205 cells after 48 hrs by sulforhodamine B assay. As to conditions: COLO 205, 48 h. In outline: as §1
Another experiment deals with CAKI-1. Put plainly: Growth inhibition of human Caki1 cells after 48 hrs by sulforhodamine B assay. As to conditions: CAKI-1, 48 h. Put shortly:
as §1

In another experiment the test system is OVCAR-3. Put plainly: Growth inhibition of human OVCAR-3 cells after 48 hrs by sulforhodamine B assay. As to conditions: OVCAR-3, 48 h. In outline: as §1
The subject of a further experiment is SNB-75. Put plainly: Growth inhibition of human SNB75 cells after 48 hrs by sulforhodamine B assay. As to conditions: SNB-75, 48 h. In outline: as §4
The test system of the next experiment is 786-0. Briefly: Growth inhibition of human 786-0 cells after 48 hrs by sulforhodamine B assay. As to conditions: 786-0, 48 h. Put shortly:
as §1

The next experiment relates to NCI-H226. Put plainly: Growth inhibition of human NCI-H226 cells after 48 hrs by sulforhodamine B assay. The following applies: NCI-H226, 48 h. Put shortly:
as §1

For another experiment, the system named is DU-145. Briefly: Growth inhibition of human DU145 cells after 48 hrs by sulforhodamine B assay. The following applies: DU-145, 48 h. Put shortly: as §1
A further experiment relates to IGROV-1. Briefly: Growth inhibition of human IGROV1 cells after 48 hrs by sulforhodamine B assay. The following applies: IGROV-1, 48 h. Put shortly:
as §1

A further experiment has as its system OVCAR-8. Put plainly: Growth inhibition of human OVCAR8 cells after 48 hrs by sulforhodamine B assay. The following applies: OVCAR-8, 48 h. In outline: as §1
Another experiment deals with CCRF-CEM. Briefly: Growth inhibition of human CCRF-CEM cells after 48 hrs by sulforhodamine B assay. Put shortly:
as §1

Another experiment deals with NCI-H322M. Put plainly: Growth inhibition of human NCI-H322M cells after 48 hrs by sulforhodamine B assay. Put shortly:
as §1

The subject of another experiment is U-251. Put plainly: Growth inhibition of human U251 cells after 48 hrs by sulforhodamine B assay. As to conditions: U-251, 48 h. Put shortly:
as §4

Another experiment has as its system EKVX. Briefly: Growth inhibition of human EKVX cells after 48 hrs by sulforhodamine B assay. Put shortly: as §1
In another experiment the test system is HCT-15. Briefly: Growth inhibition of human HCT15 cells after 48 hrs by sulforhodamine B assay. The following applies: HCT-15, 48 h. Put shortly: as §1

On to `CC(NC(=O)Nc1cc(Cl)ccc1Cl)(C(F)(F)F)C(F)(F)F`, for which the GI50 was 30.2 µM in the experiment with SF-539; 5.89 µM with NCI/ADR-RES; 9.12 µM in experiment [1]; 9.77 µM in experiment [3]; 3.47 µM in the experiment on T47D; 3.47 µM with PC-3. Moreover, the 50% growth inhibitory concentration (GI50) is 61.7 µM in experiment [4]; 3.72 µM in the experiment on HT-29; 11.7 µM in the experiment with MCF7 [5]; 5.75 µM in the experiment on NCI-H460; 36.3 µM in experiment [6]; 4.17 µM in the experiment with COLO 205. The 50% growth inhibitory concentration (GI50) is 19.1 µM in the experiment with CAKI-1; 4.17 µM in the experiment with OVCAR-3; 4.07 µM in the experiment with SNB-75; 9.77 µM with 786-0; 19.5 µM with NCI-H226; 9.55 µM in the experiment on DU-145. Besides, in the experiment with IGROV-1, the concentration for 50% growth inhibition (GI50) was 17.8 µM. Moreover, the growth at 100 µM with MCF7 [2] was 34%; with SF-268, 50%.

For the compound `CCC(NC(=O)Nc1cc(Cl)ccc1Cl)(C(F)(F)F)C(F)(F)F`, the GI50 in the experiment on SF-539 is 9.55 µM; in the experiment with OVCAR-8, 5.25 µM; with CCRF-CEM, 4.07 µM; in the experiment on NCI/ADR-RES it was 4.17 µM; in experiment [1], 3.8 µM; in the experiment with NCI-H322M it was 1.78 µM. Also, the GI50 in [3] was 3.72 µM; with PC-3, 2.19 µM; in experiment [4], 5.5 µM; with HT-29 it was 3.31 µM; with MCF7 [5], 7.24 µM; in the experiment with NCI-H460 it was 2.19 µM. The GI50 in the experiment with U-251 is 2.95 µM; in experiment [6], 5.25 µM; in the experiment with COLO 205, 1.82 µM; with CAKI-1, 4.57 µM; in the experiment on OVCAR-3, 3.09 µM; in the experiment with SNB-75 it was 3.63 µM. Moreover, the 50% growth inhibitory concentration (GI50) is 4.37 µM with 786-0; 3.16 µM in the experiment on EKVX; 6.17 µM with NCI-H226; 4.07 µM in the experiment on HCT-15; 4.68 µM in the experiment on DU-145; 5.62 µM in the experiment on IGROV-1. The growth at 100 µM is -89% in the experiment with MCF7 [2] and -99% with SF-268.
